Assay results from ChEMBL document CHEMBL1155202, “Synthesis and anticancer activity of novel 3,4-diarylthiazol-2(3H)-ones (imines)” (Bioorg Med Chem Lett, 2009).
pEC50, pIC50: −log10 of the molar value. Values belong to the compound of their own block, whether it stands above or below them.

Legend:
[1] = test system: CCRF-CEM; test: Anticancer activity against human CCRF-CEM cells after 72 hrs; assay type: functional, cell-based
How it was run: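 CEM human leukemia cells were exposed to compounds. IC50 was defined as the concentration required to inhibit 50% of cell proliferation.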

[2] = test system: SMMC-7721; test: Anticancer activity against human SMMC7721 cells after 72 hrs; assay type: functional, cell-based; settings: SMMC-7721, 72 h
How it was run: (§1)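 Solid human tumour lines (liver Bel-7402, HepG2, SMMC-7721; breast MCF-7; pancreatic SW-1990; colon HCT116) were exposed to compounds. IC50 was taken as the concentration inhibiting 50% of cell proliferation. CA-4 served as positive control.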

[3] = test system: HepG2; test: Cell cycle arrest in human HepG2 cells assessed as decrease in S phase cells after 20 hrs by flow cytometry using propidium iodide staining; assay type: functional, cell-based
How it was run: (§2)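 HepG2 cells were left untreated or treated with compounds across a dose range for 20 h at 37 °C. CA-4 served as positive control. Cell-cycle phase distribution (G1, S, G2/M fractions) was then analysed by flow cytometry.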

[4] = test system: HCT-116; test: Anticancer activity against human HCT116 cells after 72 hrs; assay type: functional, cell-based; settings: HCT-116, 72 h; how it was run: as §1
[5] = test system: HepG2; test: Cell cycle arrest in human HepG2 cells assessed as increase in G2/M phase cells after 20 hrs by flow cytometry using propidium iodide staining; assay type: functional, cell-based; settings: for pEC50: HepG2, 20 h; how it was run: as §2
[6] = test system: MCF7; test: Anticancer activity against human MCF7 cells after 72 hrs; assay type: functional, cell-based; settings: MCF7, 72 h; how it was run: as §1
[7] = test system: Bel-7402; test: Anticancer activity against human Bel7402 cells after 72 hrs; assay type: functional, cell-based; settings: Bel-7402, 72 h; how it was run: as §1
[8] = test system: SW1990; test: Anticancer activity against human SW1990 cells after 72 hrs; assay type: functional, cell-based; settings: SW1990, 72 h; how it was run: as §1
[9] = test system: HepG2; test: Anticancer activity against human HepG2 cells after 72 hrs; assay type: functional, cell-based; settings: HepG2, 72 h; how it was run: as §1
[10] = test system: HepG2; test: Cell cycle arrest in human HepG2 cells assessed as decrease in G1 phase cells after 20 hrs by flow cytometry using propidium iodide staining; assay type: functional, cell-based; how it was run: as §2
[11] = test system: HepG2; test: Ratio of Compound EC50 to Combrestatin A4 EC50 for cell cycle arrest in human HepG2 cells assessed as increase in G2/M phase cells after 20 hrs by flow cytometry using propidium iodide staining; assay type: functional

pIC50 [1]: 4.79
SMILES: COc1ccc(-n2c(-c3cc(OC)c(OC)c(OC)c3)c(Cl)sc2=O)cc1N

pIC50 [1]: 4.83
SMILES: COc1ccc(-n2c(-c3cc(OC)c(OC)c(OC)c3)csc2=O)cc1

pIC50 [2]: 5.13
pIC50 [4]: 5.47
pEC50 [5]: 5.41
pIC50 [6]: 5.36
pIC50 [7]: 5.48
pIC50 [8]: 4.69
pIC50 [9]: 5.35
pIC50 [1]: 6.62
SMILES: COc1ccc(-c2csc(=O)n2-c2cc(OC)c(OC)c(OC)c2)cc1N
Activity [3]: Dose-dependent effect
Activity [5]: Dose-dependent effect
Activity [10]: Dose-dependent effect
Ratio EC50 [11]: 130

pIC50 [2]: 3.93
pIC50 [4]: 4.07
pEC50 [5]: < 3.60
pIC50 [6]: 4.28
pIC50 [7]: 4.63
pIC50 [8]: 4.25
pIC50 [9]: 4.02
pIC50 [1]: 6.92
SMILES: COc1ccc(-c2c(Cl)sc(=O)n2-c2cc(OC)c(OC)c(OC)c2)cc1N

pIC50 [1]: < 4.70
SMILES: COc1ccc(-c2csc(=N)n2-c2ccc(OC)cc2)cc1

pIC50 [1]: 4.88
SMILES: COc1ccc(-n2c(-c3cc(OC)c(OC)c(OC)c3)csc2=N)cc1

pIC50 [1]: 5.82
SMILES: COc1ccc(-c2csc(=N)n2-c2cc(OC)c(OC)c(OC)c2)cc1

pIC50 [1]: 5.57
SMILES: COc1ccc(-n2c(-c3cc(OC)c(OC)c(OC)c3)csc2=O)cc1[N+](=O)[O-]

pIC50 [1]: 5.09
SMILES: COc1ccc(-c2csc(=O)n2-c2cc(OC)c(OC)c(OC)c2)cc1[N+](=O)[O-]

pIC50 [1]: 4.86
SMILES: COc1ccc(-n2c(-c3cc(OC)c(OC)c(OC)c3)c(Cl)sc2=O)cc1

pIC50 [1]: 5.12
SMILES: COc1ccc(-c2c(Cl)sc(=O)n2-c2cc(OC)c(OC)c(OC)c2)cc1[N+](=O)[O-]

pIC50 [1]: < 4.70
SMILES: COc1ccc(-n2c(-c3cc(OC)c(OC)c(OC)c3)c(Cl)sc2=O)cc1[N+](=O)[O-]

pIC50 [1]: 5.00
SMILES: COc1ccc(-n2c(-c3cc(OC)c(OC)c(OC)c3)csc2=O)cc1N

pIC50 [1]: 5.74
SMILES: COc1ccc(-c2csc(=O)n2-c2cc(OC)c(OC)c(OC)c2)cc1

SMILES: COc1ccc(/C=C\c2cc(OC)c(OC)c(OC)c2)cc1O [COMBRETASTATIN A4]
pIC50 [2]: 6.54
pIC50 [4]: 8.22
pEC50 [5]: > 7.52
pIC50 [6]: 7.52
pIC50 [7]: 5.76
pIC50 [8]: 6.60
pIC50 [9]: 8.22
pIC50 [1]: 8.70

pIC50 [1]: < 4.70
SMILES: COc1ccc(-c2c(Cl)sc(=O)n2-c2cc(OC)c(OC)c(OC)c2)cc1
